Screening results deposited in PubChem by several laboratories.
Hits are enriched below; roughly 1.3% of the tested compounds scored in any of these assays.
Furin inh: human furin inhibition. purified furin, fluorogenic substrate cleavage. 220,000 compounds, 0.061% hits. AID 463115. P09958. inhibition, % at 20 µM or 30 µM; in the data active = inhibition above about 25%
EP2 antag: EP2 receptor (human) inhibition | C6 glioma cells expressing human EP2, cAMP TR-FRET; cells stimulated with saturating PGE2 | P43116 | AID 1422 | 260,000 compounds, 0.52% hits | inhibition, % at 25 µM;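 active = percent inhibition above 40 after rounding to a whole number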;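 note: rat C6 glioma host cells with rolipram phosphodiesterase inhibitor present; the protocol text gives 20 µM as final concentration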
NR2E3 ag-1: agonists of human nuclear receptor NR2E3 | GST-NR2E3/biotin-RetCOR TR-FRET, 1536-well | inhibition of corepressor binding, % at 4.78 µM | AID 2300 | Q9Y5X4 | 320,000 compounds, 0.12% hits;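 active = percent inhibition above the cutoff of mean plus 3 SD of all tested compounds, set per screening campaign, cut at about 20% in these data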;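 note: 0% = DMSO wells and 100% = biotin wells as full block of FRET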
Target sequence (Q9Y5X4 whole entry, looked up): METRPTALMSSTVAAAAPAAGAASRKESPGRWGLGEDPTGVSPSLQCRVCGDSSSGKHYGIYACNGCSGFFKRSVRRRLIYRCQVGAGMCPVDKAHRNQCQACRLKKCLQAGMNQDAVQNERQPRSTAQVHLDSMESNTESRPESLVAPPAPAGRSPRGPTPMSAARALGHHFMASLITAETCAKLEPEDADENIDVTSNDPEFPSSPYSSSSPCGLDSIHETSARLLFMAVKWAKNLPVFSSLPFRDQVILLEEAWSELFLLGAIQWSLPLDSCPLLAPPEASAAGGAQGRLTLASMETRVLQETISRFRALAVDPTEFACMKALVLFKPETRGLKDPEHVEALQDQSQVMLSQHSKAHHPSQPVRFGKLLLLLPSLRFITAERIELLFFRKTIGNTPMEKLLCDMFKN
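Test system: GST-NR2E3 and biotin-RetCOR proteins | Quantity: 1.35 nM GST-tagged NR2E3 final | Medium: Tris pH 7.5 | Also added: 7 nM biotin-RetCOR | Dosing: Compound at 4.8 µM, single dose | Timing: 5 h at 4 °C | Detection: Time-resolved FRET | Read-out basis: Percent inhibition | Benchmarks: Biotin wells as high control, 0.6% DMSO wells as low control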
EP2 modulator: modulators of human EP2 prostaglandin E2 receptor | EP2-expressing cells, cAMP HTRF FRET, PGE2 co-stimulation | induction, % at 25 µM | 260,000 compounds, 0.83% hits;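 active = compounds whose cAMP rise, as percent of the full-agonist control response, exceeds 60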;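 note: rat C6 glioma line stably carrying human EP2 under a CMV promoter; the protocol text gives 20 µM as final concentration; 100% = response of wells given 1 µM PGE2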
JMJD2C inh: inhibitors of human GASC-1 (JMJD2C) demethylase; Q9H3R0; GST-JMJD2C(1-420) H3K9me3 demethylation, DELFIA europium; inhibition, % at 2.35 µM; 330,000 compounds, 0.069% hits; AID 2099;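 active = more than half of a compound's replicate wells show inhibition beyond 50%, single wells judged on their own value; inconclusive = some, but no more than half, of replicates pass 50% inhibition; inactive = no replicate passes 50% inhibition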;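 note: signal counts dimethyl H3K9 product captured on neutravidin plate; 0% = median of DMSO wells and 100% = 0.3 times that DMSO median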
NR2E3 ag-2: activates human NR2E3 receptor. CHO-S Gal4-NCOR/VP16-NR2E3 two-hybrid, luciferase. inhibition of corepressor binding, % at 3.98 µM. 360,000 compounds, 0.35% hits. AID 602229;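 active = inhibition above the mean of all tested compounds plus 3 SD, cut at about 70% in these data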;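 note: 0% = DMSO with NR2E3 transfected cells and 100% = cells lacking NR2E3 construct; higher means lower luciferase signal from less NR2E3 corepressor binding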
Numbers without * were called inactive; ? = inconclusive; nt = no result shown; + = active, no number; ! = repeats disagree.

SMILES | Furin inh | EP2 antag | NR2E3 ag-1 | EP2 modulator | JMJD2C inh | NR2E3 ag-2
C[C@@H](NC(=O)Cn1cnc2c(OCc3ccccc3)ncnc21)c1cccc2ccccc12 | nt | nt | nt | nt | 59* | -25
COC(=O)c1sc(N2C(=O)C(=O)/C(=C(\O)c3ccc(OC)c(C)c3)C2c2cccnc2)nc1C (stereo unspecified) | nt | 53* | nt | 8 | nt | nt
Cc1cc2cc3c(cc2n2c(=O)n(CC(=O)NC(C)C)nc12)OCO3 | nt | nt | nt | 5 | nt | nt
CCCC1C(=O)N(c2ccccc2)C1c1ccccc1 (stereo unspecified) | -16 | -3 | 0 | 64* | 10 | -14
O=c1cc(-c2ccc(O)c(O)c2)oc2c(C3O[C@H](CO)[C@@H](O)[C@H](O)[C@H]3O)c(O)cc(O)c12 (stereo partly specified) | 6 | 15 | 1 | 30 | 64* | -36
CCc1nc2ccccc2n1C(C)C(=O)N1CCC2(CC1)NC(=O)c1ccccc1N2 (stereo unspecified) | nt | nt | nt | 11 | nt | nt
COc1cc(CCc2ccc3c(c2)OCO3)oc(=O)c1 | -30 | 17 | 0 | 63* | 4 | 9
C=CCn1c(C(NC(=O)c2cccc(C)c2)C(C)C)n[nH]c1=S (stereo unspecified) | nt | 14 | nt | -5 | nt | nt
c1ccc(CSc2nnc3c4ccccc4c4ccccc4c3n2)cc1 | -25 | 55*! | -1 | 25 | -11 | nt
Cc1ccc(CN2C(=O)C(C)Oc3ccc(C)cc32)cc1 (stereo unspecified) | nt | 9 | nt | 83* | nt | -27
O=c1[nH]c(N2CCCCC2)nc2c1CN(Cc1nnnn1Cc1ccccc1)CC2 | nt | 12 | nt | -13 | nt | nt
O=c1c2ccc(Cl)c3cccc(c32)c2nc3ccccc3n12 | nt | 9 | nt | -31 | nt | nt
CCCCc1nc(SCC(=O)N2CCCC2)c2c(=O)n(C)c(=O)n(C)c2n1 | nt | nt | 0 | nt | -5 | -12
O=C(Nc1c(C(=O)C2CC2)oc2ccccc12)c1ccc(Cl)cc1 | -23 | 5 | 2 | 64* | -3 | 4
COc1cc(C(=O)Nc2ccc(N3CCCCC3)cc2)cc(OC)c1OC | nt | 10 | nt | -9 | nt | nt
CC(C)c1ccc(C2C3=C(CC(C)(C)CC3=O)Nc3ncnn32)cc1 (stereo unspecified) | nt | 9 | nt | -21 | nt | nt
O=C1CSC(=Nc2ccccc2)N1Cc1ccccc1 | -10 | 7 | 0 | 51 | 1 | -2
Cn1c(C2CCCCC2)nc2c1c(=O)[nH]c(=O)n2Cc1ccccc1 | -9 | 8 | -3 | 65* | -27 | -4
CN(Cc1ccc(Cl)cc1Cl)C(=O)c1cccc(S(=O)(=O)N2CCN(c3ccccc3)CC2)c1 | nt | nt | 4 | nt | 8 | 23
O=C(c1cc(COc2ccc3ncccc3c2)on1)N1CCCC(O)C1 (stereo unspecified) | -22 | 1 | 2 | -28 | -13 | 5
COc1ccc(-c2nc(NC(=O)c3[nH]c(C)c(C(C)=O)c3C)sc2C)cc1 | -12 | 100* | 6 | -64 | 51 | -25
O=C(CSc1nnc(-c2ccncc2)n1Cc1ccco1)c1ccc(Cl)cc1 | -5 | 7 | 1 | 6 | -6 | -4
CCOC(=O)c1cnc(SC)nc1Nc1cccc2ccccc12 | -6 | 6 | -2 | 62* | -2 | -31
Cc1nc2ccccn2c1-c1csc(NC(=O)c2cccnc2)n1 | nt | 8 | nt | 19 | nt | nt
Cc1cc2ccccc2c[n+]1CC(O)C[n+]1cc2ccccc2cc1C | nt | 55* | nt | 18 | nt | nt
SMILES | Furin inh | EP2 antag | NR2E3 ag-1 | EP2 modulator | JMJD2C inh | NR2E3 ag-2
COc1nccnc1NS(=O)(=O)c1ccc(NC(=S)NC(=O)/C=C/c2ccc(C)cc2)cc1 | nt | 72* | nt | -104 | nt | nt
CN1CCN(S(=O)(=O)c2ccc(NC(=O)Nc3cccc(Cl)c3)cc2)CC1 | -18 | 43* | 0 | -24 | 0 | 11
CCOc1ccc(N2CC(C(=O)Nc3c(CC)cccc3CC)CC2=O)cc1 (stereo unspecified) | nt | 9 | nt | 15 | nt | nt
CCOCCOC(=O)c1[nH]c2c(c1C)C(=O)CC(c1ccc(OC)c(OC)c1)C2 (stereo unspecified) | nt | nt | 3 | nt | 2 | -3
CCc1cccc2c(C#N)cn(CC(=O)Nc3ccc(OC)cc3)c12 | nt | 9 | nt | 9 | nt | nt
COc1ccc(C(C(=O)NC2CCCC2)N(Cc2cccs2)C(=O)c2ccco2)cc1 (stereo unspecified) | nt | 3 | nt | 0 | nt | nt
CCc1ccc2[nH]c(=O)c(C(c3nnnn3C(C)(C)C)N3CCN(c4ccccc4F)CC3)cc2c1 (stereo unspecified) | nt | 11 | nt | 74* | nt | nt
COc1ccccc1CNC(=O)c1cc(-c2ccccc2)nn1CC1CC(c2cccnc2)=NO1 (stereo unspecified) | nt | 5 | 6 | nt | 57* | -47
N/C(=N/O)c1cn([C@H]2O[C@@H](CO)[C@H](O)[C@H]2O)c2ncnc(NO)c12 | nt | 47* | nt | 24 | nt | nt
CC(=O)Nc1ccc(Cl)c(NC(=O)c2cccs2)c1 | nt | 17 | nt | -42 | nt | nt
COc1cc(NC(=O)CCN2CCC(C)CC2)cc(OC)c1 | nt | 3 | nt | -50 | nt | nt
O=C(O)CCCCCC[C@H]1C(=O)NC(=O)N1CC[C@@H](O)C1CCCCC1 | nt | 14 | nt | 100* | nt | nt
CC(C)COC(=O)CNc1n[nH]c(=S)[nH]c1=O | -8 | 133* | 1 | -18 | 1 | -5
C/C(N[O-])=C(\C)[N+]([O-])=[Co].CC(=N\[O-])/C(C)=N/[O-].C[CH-][C@@H](C)O.c1ccncc1 | nt | 42* | nt | 21 | nt | nt
O=c1[nH]c(/C=C/c2ccc(Cl)cc2Cl)nc(O)c1[N+](=O)[O-] | nt | 18 | nt | -30 | nt | nt
Fc1ccc(Cc2nc(C3CCCN3)n[nH]2)cc1 (stereo unspecified) | nt | 3 | nt | -7 | nt | nt
O=S1(=O)Nc2c(ccc3cccnc23)-c2ccccc21 | -5 | 9 | -2 | -11 | -16 | 102*
CN(C)c1ccc2nc3ccc(=[N+](C)C)cc-3sc2c1 | -16 | + | -41 | -223 | -4 | 5
O=c1[nH]c(SCC2CCCCO2)nc2ccccc12 (stereo unspecified) | -17 | 4 | 1 | 2 | -1 | -25
CC(=O)N1CCc2cc(S(=O)(=O)NCCC3=CCCCC3)ccc21 | -8 | nt | -2 | nt | 24 | 81*
C=CCn1c(=O)c2c3c(sc2n2c(Nc4ccccc4)nnc12)CCCC3 | -4 | 8 | 0 | 56 | -5 | 19
CCOc1ccccc1-n1c(SCC(=O)Nc2ccccc2Cl)nc2ccccc2c1=O | nt | 12 | nt | 34 | nt | nt
O=C(NC1CCN(Cc2cccc(F)c2)CC1)c1cnc(N2CCOCC2)nc1 | nt | 6 | nt | -65 | nt | nt
Cc1ccccc1C1c2[nH]c3ccccc3c2CCN1CCCn1cccn1 (stereo unspecified) | -20 | 9 | 3 | 64* | 4 | -18
CC(C)CC(N)c1csc(NC(=O)Nc2ccccc2Cc2ccccc2)n1 (stereo unspecified) | nt | nt | nt | nt | nt | 6
COc1cccc(CNC(=O)C2CCN(S(=O)(=O)c3ccc4c(c3)CC(C)N4C(=O)C3CC3)CC2)c1 (stereo unspecified) | nt | nt | 1 | nt | 3 | 1
